FLuc inh counter – inhibits firefly luciferase, flagging false hits in luciferase inhibition screens; P08659; ATPLite firefly luciferase biochemical luminescence, 10 min; inhibition, % at 10 µM; 200,000 compounds, 1.5% hits; AID 1006;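 active = inhibition above about 50% when tested at 10 µM, limit read from the data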
Target sequence (P08659 whole entry, looked up): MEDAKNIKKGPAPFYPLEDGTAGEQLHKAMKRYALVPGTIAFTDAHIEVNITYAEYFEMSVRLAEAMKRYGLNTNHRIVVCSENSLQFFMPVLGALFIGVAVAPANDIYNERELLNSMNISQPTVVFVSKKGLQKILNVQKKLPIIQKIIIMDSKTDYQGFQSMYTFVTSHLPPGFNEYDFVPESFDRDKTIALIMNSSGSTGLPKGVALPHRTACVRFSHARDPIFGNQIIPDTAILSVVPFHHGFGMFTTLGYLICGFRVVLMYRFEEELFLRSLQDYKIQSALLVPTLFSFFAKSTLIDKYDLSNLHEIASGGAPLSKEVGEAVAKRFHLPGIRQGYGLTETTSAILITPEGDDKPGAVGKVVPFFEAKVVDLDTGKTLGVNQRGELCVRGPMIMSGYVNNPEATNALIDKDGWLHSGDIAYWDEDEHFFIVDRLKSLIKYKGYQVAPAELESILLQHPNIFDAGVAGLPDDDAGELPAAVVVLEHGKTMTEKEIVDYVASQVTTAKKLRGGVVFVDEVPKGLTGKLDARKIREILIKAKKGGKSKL
C8 TRAIL sens – caspase-8 TRAIL sensitization | NB7+C8 cells + TRAIL, ATPlite viability luminescence | inhibition (viability loss, TRAIL sensitization), % at 10 µM | 360,000 compounds, 1% hits | AID 624354;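 active = compounds causing at least 50% loss of cell viability in the single-dose screen, relative to plate controls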
HSP90 refold inh – inhibitors of HSP90 luciferase refolding in rabbit reticulocyte lysate; luciferase refolding luminescence, 3 h; inhibition, % at 5.6 µM; 290,000 compounds, 0.91% hits; AID 1789;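 active = inhibition above the screen-wide mean plus 3 SD, computed separately per campaign, cut at about 16% in these data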;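 note: 0% = DMSO wells and 100% = 60 µM geldanamycin wells; inhibitors lower the luminescence because luciferase stays unfolded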
FLuc act counter – firefly luciferase counter-screen for stimulation assays. ATPlite luciferase biochemical, luminescence, 10 min; 0 = ATP-free wells, 1 = DMSO control. activation factor at 10 µM. 200,000 tested, under 10 active;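 active = luciferase activation factor, scaled between plate controls, of at least 2 with compound at 10 µM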
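System: luciferase plus luciferin reagent, cell-free; medium: PBS as buffer for the ATP substrate; dosing: test compounds dosed from 2 mM stocks in 100% DMSO; timing: 10 min post-reagent at room temperature; measured by: luminescence measurement of luciferase light output; evaluation: luciferase activation, seen as luminescence increase over controls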
PPC-1+TRAIL kill – PPC-1 cancer cell killing with TRAIL present. 220,000 compounds, 0.41% hits. cell killing (% activity), % at 4 µM or 5 µM. AID 1443. PPC-1 cells + TRAIL, ATPLite viability luminescence;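 active = cell killing above 50% in the first pass at 4 µM, then a duplicate retest at 5 µM averaging 50% or more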;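 note: plate controls were cells with TRAIL plus DMSO for no effect and medium-only wells lacking cells for full effect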
Numbers without * were called inactive; · = not tested or not shown. This is a sample that favours compounds with a hit; in the whole collection about 2% have one here.

SMILES	FLuc inh counter	C8 TRAIL sens	HSP90 refold inh	FLuc act counter	PPC-1+TRAIL kill
COC(=O)C1=C(C(=O)OC)[C@@H]2N(Cc3ccccc3)c3ccccc3[C@@]23C[C@@H](C(=O)OC)N(C(=O)c2cccs2)C3=N1	·	54*	·	·	5
CC(C)c1ccc(Nc2nc(CC(=O)O)cs2)cc1	71*	25	-2	0.3	-2
CCN1CCc2c(sc(NC(=O)c3ccc(S(=O)(=O)N(C)c4ccccc4)cc3)c2C(=O)NC)C1	·	55*	1	·	·
O=C(NCc1nnnn1-c1ccc(F)c(F)c1)C(=O)c1c[nH]c2ccccc12	·	-9	·	·	·
O=C(NO)c1cc(OCC(F)(F)F)ccc1OCC(F)(F)F	0	51*	2	1	-4
CC(/C=N/Nc1nc2ccccc2[nH]1)=C\c1ccccc1	72*	38	4	0.3	19
CC(=O)Nc1ccc(NC2=Nc3ccccc3N3C2=Nc2c(c(C)nn2-c2ccccc2)C3c2ccccc2)cc1 (stereo not drawn)	-3	72*	6	1	16
Cc1nc(NC(=S)NC(=O)c2cccs2)ccc1Br	58*	27	0	0.4	21
Cc1ccc(C(=O)Nc2ccc(O)cc2C(=O)O)cc1	59*	25	3	0.4	20
COc1ccc(S(=O)(=O)N(C)CC(=O)N2CCCC2)cc1OC	·	2	8	·	·
COc1ccc(O)c(/C=N/N=C2/C(=O)Nc3ccccc32)c1	81*	16	0	0.2	3
CC(C)CC(=O)NN(C)c1nc(-c2ccccc2)nnc1C(F)(F)F	-6	25	1	1.1	-21
Cc1cc(/C=C2\SC(=S)N(C)C2=O)c(C)n1-c1cccc(O)c1	·	20	8	·	6
CCOC(=O)c1nn(-c2ccc(F)cc2)cc1O	24	7	-1	0.8	3
CC(NC(=S)NC1CCC(C(C)(C)C)CC1)c1ccccc1 (stereo not drawn)	·	18	-3	·	·
COC(=O)[C@]12CCCCC=C1N(CCc1ccc(OC)c(OC)c1)C(=O)[C@H](CC(=O)NCc1cccc3ccccc13)C2	·	5	·	·	·
O=C(Nc1ccccc1Br)C1CCN(S(=O)(=O)c2cccs2)CC1	·	-12	·	·	·
Cc1ccc(CN=C2Nc3ccccc3CS2)cc1	81*	49	3	0.2	34
COc1ccc(CNC(=O)Cc2ccc(NC(=O)C3=C(C)OCCS3)cc2)cc1	·	71*	1	·	·
CC(=O)Nc1ccc2c(c1)ncn2C	-7	-25	1	1.1	0
CCC(=O)OCC(=O)N=c1sccn1Cc1ccccc1Cl	·	8	-5	·	·
CCC1(C)NC(=O)N(CC(=O)NCC(=O)Nc2c(C)cc(C)cc2C)C1=O (stereo not drawn)	·	-5	·	·	·
COc1ccc(CNC(=O)c2nc(S(=O)(=O)Cc3ccccc3)ncc2Cl)cc1	·	31	-1	·	·
CCOC(=O)C1CCN(S(=O)(=O)c2c(Cl)ccc3nonc23)CC1	·	41	-2	·	·
Clc1nc2ccccc2cc1/C=N/Nc1nc2ccccc2[nH]1	88*	83*	4	0.1	37
SMILES	FLuc inh counter	C8 TRAIL sens	HSP90 refold inh	FLuc act counter	PPC-1+TRAIL kill
CCOC(=O)N(C)C[C@@H]1OCc2ccccc2-c2c(n(C)c3ccccc23)C(=O)N([C@H](C)CO)C[C@H]1C	·	-19	·	·	·
COc1cc(/C=C(/C#N)c2nc3ccccc3[nH]2)ccc1OCC(=O)Nc1ccccc1C(C)C	0	-2	0	1	-11
CN(C)c1cccc(/C=C(\C#N)c2ccccc2)c1	·	50*	2	·	6
CCN(CC)S(=O)(=O)c1ccc(C)c(NC(=O)COC(=O)CNC(=O)c2ccc(C(C)(C)C)cc2)c1	81*	-4	-3	0.2	18
CCOC(=O)Cc1ccc2sc(-c3ccccc3)nc2c1	74*	39	1	0.3	-5
CCC(C)(C)c1ccc(OCCCC[n+]2ccccc2)c(C(C)(C)CC)c1	-8	15	3	1.1	51*
O=S1(=O)C[C@H](N2CCN(CC3CC3)CC2)[C@@H](COCc2ccccc2)N1	·	6	·	·	·
COc1ccc(NC(=O)C2=Cc3ccccc3OC2)cc1	52*	21	14	0.5	17
O=C(Cc1ccc(Cl)c(Cl)c1)N1CCOCC1	·	-2	2	·	·
Cc1cccc(C)c1NC(=O)C1CCN(S(C)(=O)=O)CC1	·	51*	-1	·	·
Cc1c(C(=O)N2CCc3ccccc3C2)sc2nc(-c3ccccc3)cn12	2	-15	4	1	40
O=C(/C(=C(\O)c1ccccc1)c1nc2ccccc2[nH]1)c1ccccc1	·	9	-2	·	15
Cc1ccccc1/C(N)=N/OC(=O)c1cccs1	69*	-11	-8	0.3	22
O=C(COc1ccccc1[N+](=O)[O-])Nc1ccc(N2CCN(C(=O)c3cccs3)CC2)cc1	-7	33	-3	1.1	25
O=C(c1cc(-c2ccc(F)cc2)on1)N1CCCC1	64*	36	7	0.4	32
O=C(COC(=O)c1cccs1)c1ccc2c(c1)OCCO2	95*	43	7	0	42
NS(=O)(=O)c1ccc(CCNc2ccn3nc(-c4ccc(OCCN5CCOCC5)cc4)cc3n2)cc1	·	4	·	·	·
COc1ccc(CC(=O)Nc2cccc(-c3nnc(-c4ccccc4)o3)c2)cc1OC	1	56*	3	1	24
O=C(COc1ccccc1)Nc1nc2cc3c(cc2s1)OCCO3	·	-4	-3	·	·
NC1=CC(=O)C(=O)c2ccccc21	·	92*	·	·	·
CN1CCN(C2=C(NS(=O)(=O)c3ccccc3)C(=O)c3ccccc3C2=O)CC1	·	51*	5	·	·
CC(=O)Nc1ccc(C=NNc2nnc(NN=Cc3ccc(NC(C)=O)cc3)c3ccccc23)cc1	·	64*	·	·	·
Brc1ccc(NC(c2ccccc2)c2ccncc2)cc1 (stereo not drawn)	·	6	-1	·	·
Cc1ccc(NC(=O)c2ccc(N/N=C/c3cccc(O)c3)c([N+](=O)[O-])c2)cc1	-1	44	1	1	53*
N/C(=N\OC(=O)c1ccc2c(c1)OCO2)c1cccc(Br)c1	96*	0	-4	0	7
SMILES	FLuc inh counter	C8 TRAIL sens	HSP90 refold inh	FLuc act counter	PPC-1+TRAIL kill
Nc1nc(N)c2c(ccc3nccc32)[nH]1	·	80*	7	·	40
N#CCCCC#Cc1ccc2c(c1)COc1c3ccccc3nn1-2	·	77*	·	·	·
O=C(Nc1ccc(N2CCCCC2)cc1)c1ccc([N+](=O)[O-])o1	·	31	5	·	·
CCCCCCn1cc(CN2CC(N3CCN(Cc4ccccc4F)CC3)CS2(=O)=O)nn1 (stereo not drawn)	·	5	·	·	·
Cc1ccc(NC(=S)c2ccncc2)c(C)c1	·	-3	3	·	·
COc1cc(NC(=O)c2nccnc2N)cc(C(=O)Nc2cccc(C(F)(F)F)c2)c1	·	6	·	·	3
O=C(c1ccc(=O)[nH]c1)N(c1ccccc1)C(CCc1ccccc1)c1nc2ccccc2[nH]1 (stereo not drawn)	·	18	·	·	·
CCOC(=O)N1CCC(N2C(=O)c3ccccc3C2Nc2cc(OC)c(OC)c(OC)c2)CC1 (stereo not drawn)	-8	-34	-5	1.1	4
CCN1C(=O)[C@H]2[C@@H](c3ccc(OC)cc3)N[C@]3(CCCN(Cc4ccc(F)cc4)C3=O)[C@H]2C1=O	·	-6	·	·	·
O=C(NCC12CC3CC(CC(C3)C1)C2)c1cc2n(n1)C(C(F)(F)F)CC(c1ccco1)N2 (stereo not drawn)	-10	3	30*	1.1	19

Source: PubChem BioAssay (several laboratories)
